PMC6008213 (Biochemistry, 2018)
Positions count from the first letter of the chain named.

Legend:
human TG2 [1] = molecular target: T1, human TG2 (Homo sapiens, UniProt P21980); test: TG2 transamidation activity assay; type: biochemical
T1 sequence (P21980 1-687): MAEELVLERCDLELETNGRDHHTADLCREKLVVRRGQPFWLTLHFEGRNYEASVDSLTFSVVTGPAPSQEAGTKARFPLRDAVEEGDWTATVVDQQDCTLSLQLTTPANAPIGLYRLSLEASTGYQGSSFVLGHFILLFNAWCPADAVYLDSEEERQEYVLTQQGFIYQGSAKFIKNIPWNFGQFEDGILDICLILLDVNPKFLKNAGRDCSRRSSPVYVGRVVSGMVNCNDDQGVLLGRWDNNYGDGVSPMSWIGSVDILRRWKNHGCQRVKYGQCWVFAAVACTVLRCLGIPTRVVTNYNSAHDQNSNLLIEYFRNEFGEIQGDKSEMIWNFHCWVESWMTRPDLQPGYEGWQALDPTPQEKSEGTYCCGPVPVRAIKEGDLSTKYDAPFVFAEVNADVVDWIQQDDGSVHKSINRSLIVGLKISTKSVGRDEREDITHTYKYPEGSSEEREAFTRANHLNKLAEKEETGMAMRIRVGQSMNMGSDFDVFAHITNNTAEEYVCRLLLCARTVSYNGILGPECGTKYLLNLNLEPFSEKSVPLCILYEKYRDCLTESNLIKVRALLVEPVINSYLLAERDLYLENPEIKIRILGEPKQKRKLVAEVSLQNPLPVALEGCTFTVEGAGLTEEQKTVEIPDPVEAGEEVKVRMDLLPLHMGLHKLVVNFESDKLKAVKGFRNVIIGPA
Summary of the method: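 Transamidation was measured with TG2 immobilized on fibronectin, in 50 mM Tris, 1 mM EDTA, pH 7.6, 22 °C. After timed exposure to oxidant, activity was read relative to untreated enzyme. Single-exponential fits gave k′. Ki and kinh/Ki came from the dependence of k′ on inhibitor concentration.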

[2] = molecular target: T2, C230S mutant of human TG2 (Homo sapiens, UniProt P21980, C230S); test: Deamidation activity of the C230S mutant of TG2 after cystamine treatment; type: biochemical; conditions: 10-fold molar excess of cystamine, 30 min; pH 7.6, 22 °C
T2 sequence (P21980 1-687 C230S): T1 sequence (P21980 1-687) with C230S

human TG2 [3] = molecular target: T1, human TG2; test: TG2 deamidation activity assay; type: biochemical; conditions: for kinh/Ki (bimolecular rate constant for TG2 oxidation): deamidation activity assay, 50 mM Tris, 1 mM EDTA, TG2 10 μM
Summary of the method: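 Human TG2 was expressed in and purified from E. coli and held at 10 μM in 50 mM Tris, 1 mM EDTA, pH 7.6, 22 °C, with disulfide oxidant. Aliquots taken at 2.5–120 min were diluted 10-fold into assay buffer. Deamidation activity was read relative to oxidant-free enzyme, in three technical replicates. Single-exponential fits gave k′. kinh/Ki came from the slope of k′ versus [I0], and Ki from fitting k′ versus [I0].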

TG2 = conditions: reported value; cited from earlier work

Row | Structure (SMILES) | Ki (human TG2 [1]) | kinh/Ki (bimolecular rate constant for TG2 oxidation) (human TG2 [1]; transamidation activity assay, 50 mM Tris, 1 mM EDTA, pH 7.6, 22 °C (disulfiram: TG2 50 nM, disulfiram 10 μM, 2.5% DMSO)) | retained deamidation activity of C230S mutant [2] | Ki (human TG2 [3]) | inactivation of WT TG2 (deamidation activity) (human TG2 [3]; 10-fold molar excess of cystamine, 30 min, pH 7.6, 22 °C) | kinh/Ki (bimolecular rate constant for TG2 oxidation) (human TG2 [3]; pH 7.6, 22 °C) | kinh/Ki (TG2)
1 | NCCSSCCN [cystamine] | > 100 µM | 28.3 M⁻¹ s⁻¹ | > 85% | > 600 µM | completely inactivated | 20 M⁻¹ s⁻¹ | –
2 | N[C@@H](CSSC[C@H](N)C(=O)O)C(=O)O [cystine] | – | – | – | – | – | 4.83 M⁻¹ s⁻¹ | –
3 | O=C(NC[C@@H]1CC(Br)=NO1)[C@@H]1CCCN1C(=O)OCc1cnc2ccccc2c1 [ERW1041E] | – | – | – | – | – | – | 267 M⁻¹ s⁻¹
